In ChEMBL document CHEMBL4014261, “Design, Synthesis, and Antimicrobial Evaluation of a Novel Bone-Targeting Bisphosphonate-Ciprofloxacin Conjugate for the Treatment of Osteomyelitis Biofilms” (J Med Chem, 2017):

System: Rattus norvegicus
Assay: Toxicity in jawbone peri-implant osteomyelitis Sprague-Dawley rat model infected with Aggregatibacter actinomycetemcomitans assessed as signs of gross tolerability at 0.3 mg/kg, ip administered 3 times per week measured after 1 week post pharmacotherapy
Format: organism-based
Conditions: in vivo, 168 h
Outline: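 Rats bearing infected palatal implants received i.p. dosing in sterile saline. They were observed during therapy for cutaneous injection-site reactions, inflammation and gross tolerability issues, and were euthanized one week after pharmacotherapy.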

O=C(O)c1cn(C2CC2)c2cc(N3CCN(C(=O)Oc4ccc(CC(P(=O)(O)O)P(=O)(O)O)cc4)CC3)c(F)cc2c1=O
Activity: Non-Toxic
